How the values were obtained:
[1] = Tmax in monkey at 5 mg/kg, po; format: ADME, organism-based, Macaca mulatta; parameters: dose 5 mg/kg, route oral; details: rhesus monkey, in vivo
Procedure, shortened: (§1)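 Single oral gavage-type dose in DMSO:PEG400 (10:90, v/v). Heparinized plasma collected at 0.25, 0.5, 1, 2, 4, 6, 9, 12 and 24 h, with extra 3 and 15 h points in dog. Acetonitrile protein precipitation was followed by LC-MS in negative-ion MRM mode with an internal standard. Tmax was read from the plasma profile.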

[2] = n-Octanol-phosphate buffer distribution coefficient, log D at pH 7.4; format: physicochemical
Procedure, shortened: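 Compound was dissolved in n-octanol and mixed with 50 mM phosphate buffer, isotonic with NaCl, pH 7.4. The mixture was tumbled at 25 °C, 25 rpm, for 2-3 days, then centrifuged to split the phases. Each phase was assayed by reverse-phase HPLC (UV 262 nm) against a linear standard curve. D is the octanol/buffer concentration ratio.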

[3] = Plasma clearance in monkey at 5 mg/kg, iv; format: ADME, organism-based, Macaca mulatta; parameters: dose 5 mg/kg, route intravenous; details: rhesus monkey
Procedure, shortened: (§2)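 Vehicle DMSO:PEG400 (10:90, v/v). Dosing at 5 mg/kg in rat and monkey; dog 5 mg/kg or 2.5 mg/kg. Protein precipitation with acetonitrile, then LC-MS/MS in negative-ion MRM (m/z 516.2→437.0) against spiked standards with internal standard.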

[4] = AUC in rat at 5 mg/kg, iv; format: ADME, organism-based; parameters: dose 5 mg/kg, route intravenous; details: plasma; procedure, shortened: as §2
[5] = Aqueous solubility in 50 mM citrate buffer at pH 4; format: physicochemical
Procedure, shortened: (§3)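 Equilibrium solubility in PEG 400, in 50 mM citrate buffer pH 4 or in 50 mM phosphate buffer pH 7.4. Buffers brought to ionic strength 0.155 M with NaCl. Vials rotated at 25 °C for 4 days, final pH measured, then supernatant assayed by reverse-phase HPLC at 262 nm against a linear standard curve.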

[6] = Metabolic stability in dog hepatocytes assessed as intrinsic clearance; format: ADME, cell-based, Canis lupus familiaris, Liver, Hepatocyte
Hepatitis C virus [7] = assay: Ratio of EC50 for HCV isolate Con1 in presence of 40% human serum to EC50 for HCV isolate Con1; format: functional, Hepacivirus hominis
Procedure, shortened: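 Genotype 1b-con1 subgenomic replicon in Huh-7 cells. Four-day incubation with inhibitor in medium with 5% FBS, with or without 40% human serum. EC50 from the fall in HCV RNA copy number by real-time PCR. Ratio is EC50 with serum over EC50 without.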

Hepatocyte [8] = assay: Metabolic stability in rat hepatocytes assessed as intrinsic clearance; format: ADME, cell-based, Liver
[9] = Elimination half life in dog at 2.5 mg/kg, iv; format: ADME, organism-based, Canis lupus familiaris; parameters: dose 2.5 mg/kg, route intravenous; details: in vivo, read-out: beta t1/2 (converted); procedure, shortened: as §2
[10] = Inhibition of HCV isolate H77 NS5B polymerase after 3 hrs by scintillation counting
[11] = Cmax in monkey at 5 mg/kg, po; format: ADME, organism-based, Macaca mulatta; parameters: dose 5 mg/kg, route oral; details: rhesus monkey, in vivo; procedure, shortened: as §2
[12] = Terminal phase volume of distribution in monkey at 5 mg/kg, iv; format: ADME, organism-based, Macaca mulatta; parameters: dose 5 mg/kg, route intravenous; details: rhesus monkey, in vivo, read-out: Vbeta
Procedure, shortened: (§4)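 Single intravenous dose. Heparinized plasma sampled at 0.1, 0.25, 0.5, 1, 2, 4, 6, 9, 12 and 24 h, plus 3 and 15 h in dog. Drug was isolated by acetonitrile protein precipitation and quantified by LC-MS in negative-ion MRM mode (m/z 516.2→437.0) against an internal standard. Concentrations came from unweighted linear regression of spiked standards.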

[13] = Terminal phase volume of distribution in dog at 2.5 mg/kg, iv; format: ADME, organism-based, Canis lupus familiaris; parameters: dose 2.5 mg/kg, route intravenous; details: in vivo, read-out: Vbeta; procedure, shortened: as §2
[14] = Oral bioavailability in dog at 2.5 mg/kg; format: ADME, organism-based, Canis lupus familiaris; details: in vivo; procedure, shortened: as §2
[15] = Drug level in rat liver at 5 mg/kg, po after 6 hrs; format: ADME, organism-based; parameters: dose 5 mg/kg, route oral; details: read-out: Drug uptake
Procedure, shortened: (§5)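 Rats dosed orally at 5 mg/kg, four groups, sacrificed at 6 and 12 h. Plasma and liver homogenate extracted by acetonitrile protein precipitation with internal standard and quantified by LC-MS (negative-ion MRM). Liver/plasma ratio taken from the two concentrations.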

[16] = Metabolic stability in rat liver microsomes assessed as intrinsic clearance; format: ADME, Microsome
[17] = Volume of distribution at steady state in rat at 5 mg/kg, iv; format: ADME, organism-based; parameters: dose 5 mg/kg, route intravenous; details: in vivo, read-out: Vdss; procedure, shortened: as §4
[18] = Elimination half life in monkey at 5 mg/kg, po; format: ADME, organism-based, Macaca mulatta; parameters: dose 5 mg/kg, route oral; details: rhesus monkey, in vivo, read-out: beta t1/2 (converted); procedure, shortened: as §2
[19] = Metabolic stability in dog liver microsomes assessed as intrinsic clearance; format: ADME, Canis lupus familiaris, Microsome
[20] = Tmax in rat at 5 mg/kg, po; format: ADME, organism-based; parameters: dose 5 mg/kg, route oral; details: in vivo; procedure, shortened: as §1
[21] = Cmax in dog at 2.5 mg/kg, po; format: ADME, organism-based, Canis lupus familiaris; parameters: dose 2.5 mg/kg, route oral; details: in vivo; procedure, shortened: as §2
[22] = Cmax in rat at 5 mg/kg, po; format: ADME, organism-based; parameters: dose 5 mg/kg, route oral; details: in vivo; procedure, shortened: as §2
[23] = Elimination half life in dog at 2.5 mg/kg, po; format: ADME, organism-based, Canis lupus familiaris; parameters: dose 2.5 mg/kg, route oral; details: in vivo, read-out: beta t1/2 (converted); procedure, shortened: as §2
[24] = Metabolic stability in monkey liver microsomes assessed as intrinsic clearance; format: ADME, Macaca mulatta, Microsome; details: rhesus monkey
Hepatitis C virus [25] = assay: Antiviral activity against HCV 1a containing chimeric genotype 1a-H77/1b-con1 subgenom in human Huh7 cells assessed as reduction in viral RNA after 4 days by RT-PCR; details: subtype 1a, Huh-7, 96 h
[26] = Plasma clearance in rat at 5 mg/kg, iv; format: ADME, organism-based; parameters: dose 5 mg/kg, route intravenous; procedure, shortened: as §2
[27] = Cytotoxicity against human HuH7 cells by MTT assay; format: cell-based, Huh-7; details: read-out: TD50 (the source's name)
Procedure, shortened: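 Cytotoxicity in Huh-7 replicon cultures measured by MTT colorimetric assay after the four-day incubation.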

[28] = Tmax in dog at 2.5 mg/kg, po; format: ADME, organism-based, Canis lupus familiaris; parameters: dose 2.5 mg/kg, route oral; details: in vivo; procedure, shortened: as §1
[29] = AUC in monkey at 5 mg/kg, po; format: ADME, organism-based, Macaca mulatta; parameters: dose 5 mg/kg, route oral; details: rhesus monkey, plasma; procedure, shortened: as §2
[30] = Metabolic stability in human liver microsomes assessed as intrinsic clearance; format: ADME, Microsome
[31] = Terminal phase volume of distribution in rat at 5 mg/kg, iv; format: ADME, organism-based; parameters: dose 5 mg/kg, route intravenous; details: in vivo, read-out: Vbeta; procedure, shortened: as §4
[32] = Drug level in rat liver at 5 mg/kg, po after 12 hrs; format: ADME, organism-based; parameters: dose 5 mg/kg, route oral; details: read-out: Drug uptake; procedure, shortened: as §5
[33] = Inhibition of HCV isolate BK NS5B polymerase after 3 hrs by scintillation counting
[34] = Elimination half life in rat at 5 mg/kg, iv; format: ADME, organism-based; parameters: dose 5 mg/kg, route intravenous; details: in vivo, read-out: beta t1/2 (converted); procedure, shortened: as §2
[35] = Volume of distribution at steady state in monkey at 5 mg/kg, iv; format: ADME, organism-based, Macaca mulatta; parameters: dose 5 mg/kg, route intravenous; details: rhesus monkey, in vivo, read-out: Vdss; procedure, shortened: as §4
[36] = AUC in rat at 5 mg/kg, po; format: ADME, organism-based; parameters: dose 5 mg/kg, route oral; details: plasma; procedure, shortened: as §2
[37] = Plasma clearance in dog at 2.5 mg/kg, iv; format: ADME, organism-based, Canis lupus familiaris; parameters: dose 2.5 mg/kg, route intravenous; procedure, shortened: as §2
[38] = AUC in dog at 2.5 mg/kg, iv; format: ADME, organism-based, Canis lupus familiaris; parameters: dose 2.5 mg/kg, route intravenous; details: plasma; procedure, shortened: as §2
Hepatitis C virus [39] = assay: Antiviral activity against HCV isolate Con1 in human Huh7 cells assessed as reduction in viral RNA after 4 days by RT-PCR; details: isolate Con1, Huh-7, 96 h
[40] = Elimination half life in monkey at 5 mg/kg, iv; format: ADME, organism-based, Macaca mulatta; parameters: dose 5 mg/kg, route intravenous; details: rhesus monkey, in vivo, read-out: beta t1/2 (converted); procedure, shortened: as §2
Hepatitis C virus [41] = assay: Antiviral activity against HCV isolate Con1 assessed as reduction in viral RNA after 4 days by RT-PCR in presence of 40% human serum; details: isolate Con1, 96 h
[42] = Metabolic stability in monkey hepatocytes assessed as intrinsic clearance; format: ADME, cell-based, Macaca mulatta, Liver, Hepatocyte; details: rhesus monkey
[43] = AUC in dog at 2.5 mg/kg, po; format: ADME, organism-based, Canis lupus familiaris; parameters: dose 2.5 mg/kg, route oral; details: plasma; procedure, shortened: as §2
[44] = Volume of distribution at steady state in dog at 2.5 mg/kg, iv; format: ADME, organism-based, Canis lupus familiaris; parameters: dose 2.5 mg/kg, route intravenous; details: in vivo, read-out: Vdss; procedure, shortened: as §4
Hepatocyte [45] = assay: Metabolic stability in human hepatocytes assessed as intrinsic clearance; format: ADME, cell-based, Liver
[46] = Oral bioavailability in rat at 5 mg/kg; format: ADME, organism-based; details: in vivo; procedure, shortened: as §2
[47] = Oral bioavailability in monkey at 5 mg/kg; format: ADME, organism-based, Macaca mulatta; details: rhesus monkey, in vivo; procedure, shortened: as §2
[48] = Solubility in polyethylene glycol 400 at 25 deg C; format: physicochemical; procedure, shortened: as §3
[49] = AUC in monkey at 5 mg/kg, iv; format: ADME, organism-based, Macaca mulatta; parameters: dose 5 mg/kg, route intravenous; details: rhesus monkey, plasma; procedure, shortened: as §2
[50] = Aqueous solubility in 50 mM phosphate buffer at pH 7.4; format: physicochemical; procedure, shortened: as §3

CC(C)(C)CC[C@@]1(C)C(=O)C(C2=NS(=O)(=O)c3cc(NS(C)(=O)=O)ccc3N2)=C([O-])c2ccccc21.[Na+]
Tmax [1]: 2.7 h | logD [2]: 2.26 | clearance [3]: 9.33 mL/min/kg | AUC [4]: 14900 ng·h/mL | solubility [5]: < 0.2 µg/mL | CL [6]: 0.5 µL/min/mg | Ratio EC50 (Hepatitis C virus [7]): 17 | CL (Hepatocyte [8]): 1.6 µL/min/mg | half-life [9]: 12.3 h | IC50 [10]: 0.7 nM | Cmax [11]: 480 ng/mL | Vd [12]: 1.77 L/kg | Vd [13]: 0.46 L/kg | bioavailability [14]: 100% | concentration at 6 h [15]: 21800 ng/g | microsomal CLint [16]: 8.7 µL/min/mg | Vd [17]: 2.22 L/kg | half-life [18]: 2 h | microsomal CLint [19]: 2.4 µL/min/mg | Tmax [20]: 9 h | Cmax [21]: 5700 ng/mL | Cmax [22]: 890 ng/mL | half-life [23]: 14.8 h | microsomal CLint [24]: 14.4 µL/min/mg | EC50 (Hepatitis C virus [25]): 4 nM | clearance [26]: 5.67 mL/min/kg | CC50 [27]: 21700 nM | Tmax [28]: 2.2 h | AUC [29]: 1900 ng·h/mL | microsomal CLint [30]: 23.6 µL/min/mg | Vd [31]: 2.39 L/kg | concentration at 12 h [32]: 4190 ng/g | IC50 [33]: 0.6 nM | half-life [34]: 4.5 h | Vd [35]: 0.77 L/kg | AUC [36]: 11500 ng·h/mL | clearance [37]: 0.333 mL/min/kg | AUC [38]: 116000 ng·h/mL | EC50 (Hepatitis C virus [39]): 2 nM | half-life [40]: 2.1 h | EC50 (Hepatitis C virus [41]): 28 nM | CL [42]: 3.5 µL/min/mg | AUC [43]: 121000 ng·h/mL | Vd [44]: 0.38 L/kg | CL (Hepatocyte [45]): 2.7 µL/min/mg | bioavailability [46]: 77.3% | bioavailability [47]: 19% | solubility [48]: 150000 µg/mL | AUC [49]: 10200 ng·h/mL | solubility [50]: 110 µg/mL

Source: ChEMBL document CHEMBL1152770, “Inhibitors of hepatitis C virus polymerase: synthesis and biological characterization of unsymmetrical dialkyl-hydroxynaphthalenoyl-benzothiadiazines” (J Med Chem, 2009)
